pKi: −log10 of the molar value.
Experiments:
[1] = Partition coefficient, log P at pH 7.4; format: physicochemical; conditions: octanol/water
Procedure, shortened: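 Radioiodinated tracer shaken 3 min at room temperature in 1-octanol and 0.1 M phosphate buffer pH 7.4, centrifuged 5 min. Equal aliquots of each layer counted; ratio of octanol to buffer counts, with octanol layer repartitioned until values were consistent. Triplicate, repeated three times; mean (SD) of three experiments.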

[2] = tested on: Blood; assay: Biodistribution in ddY mouse blood at 2 uCi, iv after 2 mins; format: ADME, organism-based; conditions: in vivo
Procedure, shortened: (§1)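 Normal mice given the 125I-labelled flavone intravenously; killed at each time point postinjection, organs removed, weighed and counted in a γ counter. Radioactivity expressed as % injected dose per gram tissue; mean (SD) of three to five animals per interval.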

[3] = tested on: Liver; assay: Biodistribution in ddY mouse liver at 2 uCi, iv after 2 mins; format: ADME, organism-based; conditions: in vivo; procedure, shortened: as §1
[4] = tested on: Kidney; assay: Biodistribution in ddY mouse kidney at 2 uCi, iv after 2 mins; format: ADME, organism-based; conditions: in vivo; procedure, shortened: as §1
[5] = tested on: Intestine; assay: Biodistribution in ddY mouse intestine at 2 uCi, iv after 2 mins; format: ADME, organism-based; conditions: in vivo; procedure, shortened: as §1
[6] = tested on: Spleen; assay: Biodistribution in ddY mouse spleen at 2 uCi, iv after 2 mins; format: ADME, organism-based; conditions: in vivo; procedure, shortened: as §1
[7] = tested on: Heart; assay: Biodistribution in ddY mouse heart at 2 uCi, iv after 2 mins; format: ADME, organism-based; conditions: in vivo; procedure, shortened: as §1
[8] = tested on: Stomach; assay: Biodistribution per organ in ddY mouse stomach at 2 uCi, iv after 2 mins; format: ADME, organism-based; conditions: in vivo
Procedure, shortened: (§2)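 Normal mice injected intravenously with the 125I-labelled flavone; killed at each time point, stomach removed and counted in a γ counter. Value given as % injected dose per whole organ; mean (SD) of three to five animals per interval.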

[9] = tested on: Brain; assay: Biodistribution in ddY mouse brain at 2 uCi, iv after 2 mins; format: ADME, organism-based; conditions: in vivo; procedure, shortened: as §1
[10] = tested on: Blood; assay: Biodistribution in ddY mouse blood at 2 uCi, iv after 10 mins; format: ADME, organism-based; conditions: in vivo; procedure, shortened: as §1
[11] = tested on: Blood; assay: Biodistribution in ddY mouse blood at 2 uCi, iv after 30 mins; format: ADME, organism-based; conditions: in vivo, 0.5 h; procedure, shortened: as §1
[12] = tested on: Blood; assay: Biodistribution in ddY mouse blood at 2 uCi, iv after 60 mins; format: ADME, organism-based; conditions: in vivo, 1 h; procedure, shortened: as §1
[13] = tested on: Liver; assay: Biodistribution in ddY mouse liver at 2 uCi, iv after 10 mins; format: ADME, organism-based; conditions: in vivo; procedure, shortened: as §1
[14] = tested on: Liver; assay: Biodistribution in ddY mouse liver at 2 uCi, iv after 30 mins; format: ADME, organism-based; conditions: in vivo, 0.5 h; procedure, shortened: as §1
[15] = tested on: Liver; assay: Biodistribution in ddY mouse liver at 2 uCi, iv after 60 mins; format: ADME, organism-based; conditions: in vivo, 1 h; procedure, shortened: as §1
[16] = tested on: Kidney; assay: Biodistribution in ddY mouse kidney at 2 uCi, iv after 10 mins; format: ADME, organism-based; conditions: in vivo; procedure, shortened: as §1
[17] = tested on: Kidney; assay: Biodistribution in ddY mouse kidney at 2 uCi, iv after 30 mins; format: ADME, organism-based; conditions: in vivo, 0.5 h; procedure, shortened: as §1
[18] = tested on: Kidney; assay: Biodistribution in ddY mouse kidney at 2 uCi, iv after 60 mins; format: ADME, organism-based; conditions: in vivo, 1 h; procedure, shortened: as §1
[19] = tested on: Intestine; assay: Biodistribution in ddY mouse intestine at 2 uCi, iv after 10 mins; format: ADME, organism-based; conditions: in vivo; procedure, shortened: as §1
[20] = tested on: Intestine; assay: Biodistribution in ddY mouse intestine at 2 uCi, iv after 30 mins; format: ADME, organism-based; conditions: in vivo, 0.5 h; procedure, shortened: as §1
[21] = tested on: Intestine; assay: Biodistribution in ddY mouse intestine at 2 uCi, iv after 60 mins; format: ADME, organism-based; conditions: in vivo, 1 h; procedure, shortened: as §1
[22] = tested on: Spleen; assay: Biodistribution in ddY mouse spleen at 2 uCi, iv after 10 mins; format: ADME, organism-based; conditions: in vivo; procedure, shortened: as §1
[23] = tested on: Spleen; assay: Biodistribution in ddY mouse spleen at 2 uCi, iv after 30 mins; format: ADME, organism-based; conditions: in vivo, 0.5 h; procedure, shortened: as §1
[24] = tested on: Spleen; assay: Biodistribution in ddY mouse spleen at 2 uCi, iv after 60 mins; format: ADME, organism-based; conditions: in vivo, 1 h; procedure, shortened: as §1
[25] = tested on: Heart; assay: Biodistribution in ddY mouse heart at 2 uCi, iv after 10 mins; format: ADME, organism-based; conditions: in vivo; procedure, shortened: as §1
[26] = tested on: Heart; assay: Biodistribution in ddY mouse heart at 2 uCi, iv after 30 mins; format: ADME, organism-based; conditions: in vivo, 0.5 h; procedure, shortened: as §1
[27] = tested on: Heart; assay: Biodistribution in ddY mouse heart at 2 uCi, iv after 60 mins; format: ADME, organism-based; conditions: in vivo, 1 h; procedure, shortened: as §1
[28] = tested on: Stomach; assay: Biodistribution per organ in ddY mouse stomach at 2 uCi, iv after 10 mins; format: ADME, organism-based; conditions: in vivo; procedure, shortened: as §2
[29] = tested on: Stomach; assay: Biodistribution per organ in ddY mouse stomach at 2 uCi, iv after 30 mins; format: ADME, organism-based; conditions: in vivo, 0.5 h; procedure, shortened: as §2
[30] = tested on: Stomach; assay: Biodistribution per organ in ddY mouse stomach at 2 uCi, iv after 60 mins; format: ADME, organism-based; conditions: in vivo, 1 h; procedure, shortened: as §2
[31] = tested on: Brain; assay: Biodistribution in ddY mouse brain at 2 uCi, iv after 10 mins; format: ADME, organism-based; conditions: in vivo; procedure, shortened: as §1
[32] = tested on: Brain; assay: Biodistribution in ddY mouse brain at 2 uCi, iv after 30 mins; format: ADME, organism-based; conditions: in vivo, 0.5 h; procedure, shortened: as §1
[33] = tested on: Brain; assay: Biodistribution in ddY mouse brain at 2 uCi, iv after 60 mins; format: ADME, organism-based; conditions: in vivo, 1 h; procedure, shortened: as §1
[34] = biological target: T1, Amyloid-beta precursor protein (Homo sapiens, UniProt P05067); assay: Displacement of [125I]6-iodo-4'-dimethyaminofl avone from beta amyloid (1-40) protein aggregates
T1 sequence (P05067 whole entry): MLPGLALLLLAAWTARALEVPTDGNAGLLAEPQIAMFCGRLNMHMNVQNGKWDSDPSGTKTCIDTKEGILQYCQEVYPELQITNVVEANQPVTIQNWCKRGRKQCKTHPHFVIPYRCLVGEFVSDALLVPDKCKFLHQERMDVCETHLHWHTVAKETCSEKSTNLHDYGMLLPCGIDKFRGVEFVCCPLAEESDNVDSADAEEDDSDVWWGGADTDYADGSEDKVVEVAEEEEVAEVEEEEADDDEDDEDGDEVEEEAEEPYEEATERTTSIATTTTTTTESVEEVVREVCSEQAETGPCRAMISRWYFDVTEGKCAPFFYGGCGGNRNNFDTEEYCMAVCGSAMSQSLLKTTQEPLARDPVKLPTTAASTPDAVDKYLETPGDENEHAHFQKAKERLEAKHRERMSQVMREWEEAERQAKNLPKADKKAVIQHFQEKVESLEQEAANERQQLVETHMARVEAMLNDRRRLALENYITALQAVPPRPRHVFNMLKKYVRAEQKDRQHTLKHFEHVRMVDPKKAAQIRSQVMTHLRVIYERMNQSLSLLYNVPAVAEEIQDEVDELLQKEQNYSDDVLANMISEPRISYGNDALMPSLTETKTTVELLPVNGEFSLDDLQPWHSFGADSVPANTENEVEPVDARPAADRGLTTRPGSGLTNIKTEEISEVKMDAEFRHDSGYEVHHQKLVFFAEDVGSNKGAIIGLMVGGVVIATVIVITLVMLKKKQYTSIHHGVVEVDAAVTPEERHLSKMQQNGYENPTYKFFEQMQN

[35] = biological target: T1, Amyloid-beta precursor protein; assay: Displacement of [125I]6-iodo-4'-dimethyaminofl avone from beta amyloid (1-42) protein aggregates

| Compound | logD [1] | Drug uptake [2] | Drug uptake [3] | Drug uptake [4] | Drug uptake [5] | Drug uptake [6] | Drug uptake [7] | Drug uptake [8] | Drug uptake [9] | Drug uptake [10] | Drug uptake [11] | Drug uptake [12] | Drug uptake [13] | Drug uptake [14] | Drug uptake [15] | Drug uptake [16] | Drug uptake [17] | Drug uptake [18] | Drug uptake [19] | Drug uptake [20] | further results |
| --- | --- | --- | --- | --- | --- | --- | --- | --- | --- | --- | --- | --- | --- | --- | --- | --- | --- | --- | --- | --- | --- |
| CNc1ccc(-c2cc(=O)c3cc([125I])ccc3o2)cc1 | 2.15 | 1.89 % ID/g | 16.28 % ID/g | 8.13 % ID/g | 3.1 % ID/g | 2.57 % ID/g | 4.87 % ID/g | 0.78 % ID/organ | 4.12 % ID/g | 1.39 % ID/g | 1.34 % ID/g | 1.5 % ID/g | 25.28 % ID/g | 18.61 % ID/g | 15.14 % ID/g | 5.21 % ID/g | 3.85 % ID/g | 3.05 % ID/g | 7.91 % ID/g | 12.84 % ID/g | Drug uptake [21]: 21.48 % ID/g; Drug uptake [22]: 2.31 % ID/g; Drug uptake [23]: 1.76 % ID/g; Drug uptake [24]: 1.52 % ID/g; Drug uptake [25]: 2.66 % ID/g; Drug uptake [26]: 1.67 % ID/g; Drug uptake [27]: 1.28 % ID/g; Drug uptake [28]: 0.87 % ID/organ; Drug uptake [29]: 1.44 % ID/organ; Drug uptake [30]: 1.8 % ID/organ; Drug uptake [31]: 3.68 % ID/g; Drug uptake [32]: 1.84 % ID/g; Drug uptake [33]: 1.19 % ID/g |
| COc1ccc(-c2cc(=O)c3cc([125I])ccc3o2)cc1 | 2.41 | 1.87 % ID/g | 8.96 % ID/g | 7.99 % ID/g | 3.52 % ID/g | 2.7 % ID/g | 4.98 % ID/g | 0.68 % ID/organ | 4 % ID/g | 1.19 % ID/g | 0.4 % ID/g | 0.23 % ID/g | 9.01 % ID/g | 3.75 % ID/g | 1.88 % ID/g | 6.3 % ID/g | 4.51 % ID/g | 1.46 % ID/g | 14.39 % ID/g | 22.51 % ID/g | Drug uptake [21]: 30.05 % ID/g; Drug uptake [22]: 1.38 % ID/g; Drug uptake [23]: 0.55 % ID/g; Drug uptake [24]: 3.67 % ID/g; Drug uptake [25]: 2.25 % ID/g; Drug uptake [26]: 0.84 % ID/g; Drug uptake [27]: 0.47 % ID/g; Drug uptake [28]: 0.45 % ID/organ; Drug uptake [29]: 0.55 % ID/organ; Drug uptake [30]: 0.31 % ID/organ; Drug uptake [31]: 2.36 % ID/g; Drug uptake [32]: 0.51 % ID/g; Drug uptake [33]: 0.17 % ID/g |
| O=c1cc(-c2ccc(O)cc2)oc2ccc([125I])cc12 | 1.92 | 2.77 % ID/g | 9.77 % ID/g | 14.79 % ID/g | 3.12 % ID/g | 3.92 % ID/g | 5.51 % ID/g | 0.89 % ID/organ | 3.31 % ID/g | 1.58 % ID/g | 0.66 % ID/g | 0.2 % ID/g | 8.24 % ID/g | 6.8 % ID/g | 4.78 % ID/g | 15.11 % ID/g | 6.45 % ID/g | 1.66 % ID/g | 11.26 % ID/g | 22.01 % ID/g | Drug uptake [21]: 27.28 % ID/g; Drug uptake [22]: 1.55 % ID/g; Drug uptake [23]: 0.56 % ID/g; Drug uptake [24]: 0.17 % ID/g; Drug uptake [25]: 1.6 % ID/g; Drug uptake [26]: 0.53 % ID/g; Drug uptake [27]: 0.12 % ID/g; Drug uptake [28]: 0.59 % ID/organ; Drug uptake [29]: 1.56 % ID/organ; Drug uptake [30]: 0.81 % ID/organ; Drug uptake [31]: 1.9 % ID/g; Drug uptake [32]: 0.52 % ID/g; Drug uptake [33]: 0.08 % ID/g |
| CN(C)c1ccc(-c2cc(=O)c3cc([125I])ccc3o2)cc1 | 2.69 | 1.87 % ID/g | 15.41 % ID/g | 8.33 % ID/g | 2.24 % ID/g | 2.72 % ID/g | 5.63 % ID/g | 0.73 % ID/organ | 3.22 % ID/g | 1.07 % ID/g | 1.2 % ID/g | 1.15 % ID/g | 21.85 % ID/g | 15.71 % ID/g | 12.4 % ID/g | 4.31 % ID/g | 3.4 % ID/g | 2.32 % ID/g | 6.56 % ID/g | 12.97 % ID/g | Drug uptake [21]: 18.64 % ID/g; Drug uptake [22]: 1.92 % ID/g; Drug uptake [23]: 1.58 % ID/g; Drug uptake [24]: 1.18 % ID/g; Drug uptake [25]: 2.47 % ID/g; Drug uptake [26]: 1.69 % ID/g; Drug uptake [27]: 1.07 % ID/g; Drug uptake [28]: 0.63 % ID/organ; Drug uptake [29]: 1.17 % ID/organ; Drug uptake [30]: 1.06 % ID/organ; Drug uptake [31]: 3.61 % ID/g; Drug uptake [32]: 1.89 % ID/g; Drug uptake [33]: 0.99 % ID/g |
| Nc1c(/N=N/c2ccc(-c3ccc(/N=N/c4cc(S(=O)(=O)O)c5ccccc5c4N)cc3)cc2)cc(S(=O)(=O)O)c2ccccc12 [CONGO RED] |  |  |  |  |  |  |  |  |  |  |  |  |  |  |  |  |  |  |  |  | pKi [34]: < 6.00; pKi [35]: < 6.00 |

Source: ChEMBL document CHEMBL1139476, “Radioiodinated flavones for in vivo imaging of beta-amyloid plaques in the brain” (J Med Chem, 2005)
